Holding throughout (format): tissue-based
Holding throughout (conditions): Trachea

Assay [1] is filed under the species Cavia porcellus. Kind of assay: Antagonist activity at beta adrenergic receptor in guinea pig tracheal strips assessed as inhibition of 10^-7 M isoproterenol-induced tracheal relaxation incubated 1 hr prior to testing. The essentials: (§1)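 Guinea pig tracheal strips in 10-mL baths, precontracted with carbachol 10^-7 M. Two cumulative isoproterenol dose-response curves per strip: control, then a 1 h wash, then antagonist added 1 h before the second curve. Dose ratio is the antilog of the difference in −log molar isoproterenol ED50. Apparent K_B = [antagonist]/(dose ratio − 1), using three antagonist concentrations (Furchgott).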

Assay [2] is filed under the species Cavia porcellus. Kind of assay: Antagonist activity at beta adrenergic receptor in guinea pig tracheal strips assessed as inhibition of 10^-6 M isoproterenol-induced tracheal relaxation incubated 1 hr prior to testing. In short, it runs like this:
as §1

For assay [3], the species on record is Cavia porcellus. Kind of assay: Antagonist activity at beta adrenergic receptor in guinea pig tracheal strips assessed as inhibition of 10^-5 M isoproterenol-induced tracheal relaxation incubated 1 hr prior to testing. The essentials: as §1
For assay [4], the species on record is Cavia porcellus. Kind of assay: Antagonist activity at beta adrenergic receptor in guinea pig tracheal strips assessed as inhibition of isoproterenol-induced tracheal relaxation incubated 1 hr prior to testing. In short, it runs like this:
as §1

On to `C=CCOc1ccc(O)cc1OCC(O)CNC(C)C` (stereo unspecified), for which the Kb (in general, the affinity of an antagonist, worked out from how it opposes an agonist) is 34.8 nM in the assay filed under Cavia porcellus [1], 37.9 nM in the assay filed under Cavia porcellus [2] and 101 nM in the assay listed under Cavia porcellus [3]. The inhibition result in the assay filed under Cavia porcellus [4] is “Dose-dependent effect”.
In the case of `C=CCOc1ccccc1OCC(O)CNC(C)C` (stereo unspecified), the Kb in the assay filed under Cavia porcellus [1] is 2.61 nM; in the assay filed under Cavia porcellus [2], 5.81 nM. Moreover, the inhibition entry in the assay filed under Cavia porcellus [4] was “Dose-dependent effect”.
As to `C=CCOc1cc(O)ccc1OCC(O)CNC(C)C` (stereo unspecified), the Kb was found to be 26.5 nM in the assay listed under Cavia porcellus [1], 45.5 nM in the assay listed under Cavia porcellus [2] and 122 nM in the assay listed under Cavia porcellus [3]. Moreover, the inhibition entry in the assay listed under Cavia porcellus [4] is “Dose-dependent effect”.
